Data taken from publication PMC7265153 (The Journal of infection, 2019).
Converted amounts (≈) assume the structure as drawn. “And” between values parts separate entries of the source, which are not always exact repeats. Equal entries are not always repeated. Where two headings read alike, the source gives them in different places. Where a SMILES comes first, the peptide text is derived from it. Bridges are numbered along the chain shown (N, C = ends). [ ]: non-standard residue; d: D form. The star is where a group is joined. X1 = CC[C@H](C)CCCCC(=O)*; Dab = NCC[C@H](N)C(=O)O

Experiments:
P. aeruginosa [1] = type: cell-based; settings: Pseudomonas aeruginosa
In short: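 Extremely drug-resistant clinical isolates from patients with urinary tract infection. Species identification and susceptibility testing were done by microdilution on the automated breakpoint panel for non-fermenting Gram-negative bacteria. Colistin MIC was determined by microdilution in cation-adjusted Mueller-Hinton broth, with isolates scored susceptible at MIC ≤ 2 mg/L per CLSI.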

XDR P. aeruginosa [2] = test: Plasma AUC/MIC, fAUC/MIC of formed colistin and attainment of PK/PD targets; type: in vivo, human
MDR-GNB = settings: cited from earlier work
P. aeruginosa [3] = settings: study performed in Spain; cited from earlier work
XDR P. aeruginosa [4] = type: in vivo, human
[5] = in vivo; cited from earlier work
XDR P. aeruginosa [6] = type: cell-based, Pseudomonas aeruginosa
[7] = cited from earlier work
Acute kidney injury = type: in vivo, human; settings: for AKI at EOT: F (Failure) / AKI at EOT: I (Injury) / AKI at EOT: R (Risk): among patients with AKI
[8] = CMS ≥ 6 million IU/day (n = 12)
[9] = included patients with clinical failure (n = 2)
[10] = all patients, RIFLE class among patients with AKI

Compound: NCC[C@H](O)C(=O)N[C@@H]1C[C@H](N)[C@@H](O[C@H]2O[C@H](CN)[C@@H](O)[C@H](O)[C@H]2O)[C@H](O)[C@H]1O[C@H]1O[C@H](CO)[C@@H](O)[C@H](N)[C@H]1O [amikacin]
- MIC (P. aeruginosa [1]): 16 µg/mL (≈ 27.3 µM)

Compound: CC(C)(O/N=C(\C(=O)N[C@@H]1C(=O)N2C(C(=O)[O-])=C(C[n+]3ccccc3)CS[C@H]12)c1csc(N)n1)C(=O)O [ceftazidime]
- MIC (P. aeruginosa [1]): 16 µg/mL (≈ 29.3 µM)

Compound: CC[C@H](C)CCCCC(=O)N[C@@H](CCN)C(=O)N[C@H](C(=O)N[C@@H](CCN)C(=O)N[C@H]1CCNC(=O)[C@H]([C@@H](C)O)NC(=O)[C@H](CCN)NC(=O)[C@H](CCN)NC(=O)[C@H](CC(C)C)NC(=O)[C@@H](CC(C)C)NC(=O)[C@H](CCN)NC1=O)[C@@H](C)O [colistin] (X1-[Dab]T[Dab][Dab][Dab][dL]L[Dab][Dab]T; lactam 4-C)
- patients with microbiological clearance who had reached an AUC/MIC of 60 mg·h/L (XDR P. aeruginosa [2]; 7/19 patients): 36.8%
- patients with pyelonephritis reaching Css,avg above 2.5 mg/L (XDR P. aeruginosa [2]; 9 patients diagnosed with pyelonephritis): none of them reached a Css,avg above 2.5 mg/L
- patients with pyelonephritis achieving AUC/MIC > 60 mg·h/L (XDR P. aeruginosa [2]; 9 patients diagnosed with pyelonephritis, 1 patient): 11.1%
- AUC/MIC > 60 mg∙h/L (XDR P. aeruginosa [2]; CMS < 3 million IU/day (n = 6)): 2 (33.3) n (%)
- AUC/MIC > 60 mg∙h/L (XDR P. aeruginosa [2]; CMS ≥ 3 million IU/day (n = 9)): 1 (11.1) n (%)
- AUC/MIC > 60 mg∙h/L (XDR P. aeruginosa [2]; [8]): 5 (41.7) n (%)
- AUC/MIC > 60 mg∙h/L (XDR P. aeruginosa [2]; CMS ≥ 9 million IU/day (n = 6)): 3 (50) n (%)
- AUC/MIC ≥ 60 mg∙h/L (XDR P. aeruginosa [2]; all patients n = 33): 11 (33.3) n (%)
- fAUC/MIC (XDR P. aeruginosa [2]; all patients n = 33, unbound fraction 0.5, mean ± standard deviation, SD): 30.2 ± 28.2
- fAUC/MIC (XDR P. aeruginosa [2]; included patients with clinical cure (n = 31), median (interquartile range)): 21.5 (5.04–124.8)
- Css > 2,5 mg/L (XDR P. aeruginosa [2]; [9]): 1 (50) 1 (50) n (%)
- fAUC/MIC (XDR P. aeruginosa [2]; included patients with clinical failure (n = 2), median (interquartile range)): 47.4 (7.44–87.4)
- Css > 2,5 mg/L (XDR P. aeruginosa [2]; patients treated with colistin alone, clinical cure (n=17)): 1 (5.9) n (%)
- fAUC/MIC (XDR P. aeruginosa [2]; patients treated with colistin alone, clinical cure (n=17), median (interquartile range)): 16.8 (4.8–81.6)
- fAUC/MIC (XDR P. aeruginosa [2]; patients with AKI at EOT (n = 10), median (interquartile range)): 48.4 (14.4–124.8)
- fAUC/MIC (XDR P. aeruginosa [2]; patients without AKI at EOT (n = 23), median (interquartile range)): 13.7 (4.8–58.1)
- clinical cure rate in patients diagnosed with UTI (MDR-GNB; retrospective study, low-dose colistin): 83.3%
- MIC50/90 values (P. aeruginosa [3]): 2 µg/mL (≈ 1.71 µM)
- emergence of colistin-resistant isolates (XDR P. aeruginosa [4]; during the next 30 days after treatment): no colistin-resistant isolates were detected
- Css,avg associated with a higher risk of AKI at EOT [5]: > 2420 ng/mL
- rate of colistin-associated nephrotoxicity [5]: 40–50%
- MIC50 (XDR P. aeruginosa [6]): 0.5 µg/mL (≈ 0.428 µM)
- MIC90 (XDR P. aeruginosa [6]): 2 µg/mL (≈ 1.71 µM)
- patients with colistin in urine much higher than in plasma ([7]; 11 of 12 patients treated with CMS): 91.7%
- concentrations of formed colistin in urine ([7]; 12 patients treated with CMS, maximum): up to 95.4 mg/L
- concentrations of formed colistin in plasma ([7]; 12 patients treated with CMS, median (IQR <0.2–1.4 mg/L)): 900 ng/mL
- half-life ([7]; assumed for reaching steady state): approximately 14 h
- unbound fraction for colistin in human plasma ([7]; human plasma): 0.5
- Odds ratio (95% CI) of Css for nephrotoxicity at EOT (Acute kidney injury; multivariate logistic regression, P = 0.074): 4.36 (0.86–20)

Compound: C[C@@H](O)[C@H]1C(=O)N2C(C(=O)O)=C(S[C@@H]3CN[C@H](C(=O)N(C)C)C3)[C@H](C)[C@H]12 [meropenem]
- MIC (P. aeruginosa [1]): ≥ 8 µg/mL

Compound: Colistimethate sodium [CMS]
- Clinical cure (MDR-GNB; 13 patients with UTI caused by XDR P. aeruginosa): 84.6%
- rate of clinical cure in UTI caused by MDR-GNB (MDR-GNB; recent clinical studies): 50 to 92%
- Clinical cure in patients with pyelonephritis (XDR P. aeruginosa [4]; 9 patients diagnosed with pyelonephritis, six (66.7%) on combined therapy): All of them achieved clinical cure
- Microbiological clearance (XDR P. aeruginosa [4]; 23 patients with microbiological follow up): 19 (82.6) n (%)
- Clinical cure (XDR P. aeruginosa [4]; CMS < 3 million IU/day (n = 6)): 6 (100) n (%)
- Clinical cure (XDR P. aeruginosa [4]; CMS ≥ 3 million IU/day (n = 9)): 8 (88.9) n (%)
- Clinical cure (XDR P. aeruginosa [4]; [8]): 11 (91.7) n (%)
- Clinical cure (XDR P. aeruginosa [4]; CMS ≥ 9 million IU/day (n = 6)): 6 (100) n (%)
- Clinical cure (XDR P. aeruginosa [4]; all patients n = 33 (42.4% on combined antibiotic therapy)): 31 (93.9) n (%)
- CMS dose eliminated in the urine [7]: 60–70%
- rate of CMS conversion into colistin ([7]; young volunteers, single dose of 1 million IU (80 mg) CMS): 30%
- CMS excreted in urine ([7]; young volunteers, single dose of 1 million IU (80 mg) CMS, on average): 70%
- AKI at EOT (Acute kidney injury; CMS < 3 million IU/day (n = 6)): 2 (33.3) n (%)
- AKI at EOT: F (Failure) (Acute kidney injury; CMS < 3 million IU/day (n = 6)): 0 (0) n (%)
- AKI at EOT: I (Injury) (Acute kidney injury; CMS < 3 million IU/day (n = 6)): 1 (50) n (%)
- AKI at EOT: R (Risk) (Acute kidney injury; CMS < 3 million IU/day (n = 6)): 1 (50) n (%)
- AKI at EOT (Acute kidney injury; CMS ≥ 3 million IU/day (n = 9)): 3 (33.3) n (%)
- AKI at EOT: F (Failure) (Acute kidney injury; CMS ≥ 3 million IU/day (n = 9)): 1 (33.3) n (%)
- AKI at EOT: I (Injury) (Acute kidney injury; CMS ≥ 3 million IU/day (n = 9)): 2 (66.6) n (%)
- AKI at EOT: R (Risk) (Acute kidney injury; CMS ≥ 3 million IU/day (n = 9)): 0 (0) n (%)
- AKI at EOT (Acute kidney injury; [8]): 4 (33.3) n (%)
- AKI at EOT: F (Failure) (Acute kidney injury; [8]): 0 (0) n (%)
- AKI at EOT: I (Injury) (Acute kidney injury; [8]): 3 (75) n (%)
- AKI at EOT: R (Risk) (Acute kidney injury; [8]): 1 (25) n (%)
- AKI at EOT (Acute kidney injury; CMS ≥ 9 million IU/day (n = 6)): 1 (16.7) n (%)
- AKI at EOT: F (Failure) (Acute kidney injury; CMS ≥ 9 million IU/day (n = 6)): 1 (100) n (%)
- AKI at EOT: I (Injury) (Acute kidney injury; CMS ≥ 9 million IU/day (n = 6)): 0 (0) n (%)
- AKI at EOT: R (Risk) (Acute kidney injury; CMS ≥ 9 million IU/day (n = 6)): 0 (0) n (%)
- AKI at the end of treatment (Acute kidney injury; all patients n = 33, RIFLE criteria): 10 (30.3%) n (%) and 10 (30.3) n (%)
- AKI at the end of treatment: F (Failure) (Acute kidney injury; [10]): 2 (22.2) n (%)
- AKI at the end of treatment: I (Injury) (Acute kidney injury; [10]): 5 (55.5) n (%)
- AKI at end of treatment (Acute kidney injury; included patients with clinical cure (n = 31)): 9 (29) n (%)
- AKI at end of treatment (Acute kidney injury; [9]): 1 (50) n (%)
